According to ChEMBL document CHEMBL1124005, “Inhibitors of cyclic AMP phosphodiesterase. 4. Synthesis and evaluation of potential prodrugs of lixazinone (N-cyclohexyl-N-methyl-4-[(1,2,3,5-tetrahydro-2- oxoimidazo[2,1-b]quinazolin-7-yl)-oxy]butyramide, RS-82856)” (J Med Chem, 1988):
The source made the active and inactive calls. No cut-off for these calls is given here.

Assays:
Canis familiaris [1] = assay: In vivo inotropic activity in canine model by intraduodenal administration (Inactive); assay type: functional, organism-based; conditions: Canis lupus familiaris
[2] = In vitro inhibitory activity against platelet phosphodiesterase (PDE)
In short: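 Human platelet cAMP PDE in 10 mM Tris-HCl pH 7.7, 10 mM MgSO4, 1 µM […]. Compounds dissolved in DMSO, held 10 min in medium before enzyme addition, then 10 min at 30 °C. Five inhibitor concentrations run in triplicate; IC50 read graphically from mean curves.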

Homo sapiens = species on record: Homo sapiens; assay: Inhibition of platelet aggregation; assay type: functional
Canis familiaris [3] = assay: In vivo inotropic activity in canine model by intravenous administration (Inactive); assay type: functional, organism-based; conditions: Canis lupus familiaris
Canis familiaris [4] = assay: In vivo inotropic activity in canine model by intraduodenal administration of 1.0 mg/kg efficacious dose; assay type: functional, Canis lupus familiaris
Canis familiaris [5] = assay: In vivo inotropic activity in canine model by intravenous administration of 0.316 mg/kg efficacious dose; assay type: functional, Canis lupus familiaris
Canis familiaris [6] = assay: In vivo inotropic activity in canine model by intraduodenal administration of 3.16 mg/kg efficacious dose; assay type: functional, Canis lupus familiaris
Canis familiaris [7] = assay: In vivo inotropic activity in canine model by intravenous administration 1.0 mg/kg efficacious dose; assay type: functional, Canis lupus familiaris
Canis familiaris [8] = assay: In vivo inotropic activity in canine model by intraduodenal administration of 0.316 mg/kg efficacious dose; assay type: functional, Canis lupus familiaris
Canis familiaris [9] = assay: In vivo inotropic activity in canine model by intravenous administration of 0.10 mg/kg efficacious dose; assay type: functional, Canis lupus familiaris; conditions: dose 0.1 mg/kg
Canis familiaris [10] = assay: Pharmacokinetic parameter AUC was determined in dog after oral administration of 17b; assay type: ADME, organism-based, Canis lupus familiaris; conditions: in vivo
In short: (§1)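 Six fasted conscious female dogs (9.4–10.5 kg) were each given one oral hard-gelatin capsule, dose equivalent to 15 mg parent drug, with 1 week between doses. Jugular blood was sampled at 0–24 h. Plasma parent drug was measured by HPLC after SCX/C-18 extraction (C-8, 280 nm, limit 5 ng/mL). AUC0–24 h was calculated by trapezoidal rule; values are mean ± SD.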

Canis familiaris [11] = assay: Pharmacokinetic parameter AUC was determined in dog after oral administration of 2b; assay type: ADME, organism-based, Canis lupus familiaris; conditions: in vivo; in short: as §1

Row | SMILES | IC50 [2] [nM] | IC50 (Homo sapiens) [nM] | Max CF response (Canis familiaris [5]) [%] | Max CF response (Canis familiaris [6]) [%] | other results
1 | Br.CN(C(=O)CCCOc1ccc2c(c1)CN(CC(=O)OC(C)(C)C)C(N)=N2)C1CCCCC1 | 430 | 4300 |  |  | Max CF response (Canis familiaris [1]): inactive; Max CF response (Canis familiaris [3]): inactive
2 | CN(C(=O)CCCOc1ccc(N)c(CN2CC(=O)NC2=O)c1)C1CCCCC1 | 3400 |  |  |  | 
3 | Br.CN(C(=O)CCCOc1ccc2c(c1)CN(CC(=O)O)C(N)=N2)C1CCCCC1 | 60 |  |  |  | Max CF response (Canis familiaris [1]): inactive; Max CF response (Canis familiaris [3]): inactive
4 | CN(C(=O)C(CCOc1ccc2c(c1)CN1CC(=O)NC1=N2)C(=O)O)C1CCCCC1 (stereo not given) | 5 |  | 58 |  | Max CF response (Canis familiaris [4]): 20%
5 | Br.CC(OC(=O)CN1Cc2cc(OCCCC(=O)N(C)C3CCCCC3)ccc2N=C1N)C(C)(C)C (stereo not given) | 470 | 17000 |  | 62 | 
6 | CN(C(=O)CCCOc1ccc2c(c1)CN1CC(=O)N(COC(=O)C(C)(C)C)C1=N2)C1CCCCC1 | 150 |  |  |  | 
7 | Br.CN(C(=O)CCCOc1ccc2c(c1)CN(CC(=O)Nc1ccccc1)C(N)=N2)C1CCCCC1 | 100 | 5400 | 64 | 37 | 
8 | Br.CN(C(=O)CCCOc1ccc2c(c1)CN(CC(N)=O)C(N)=N2)C1CCCCC1 | 120 | 4200 | 37 | 37 | 
9 | Br.CC(OC(=O)CN1Cc2cc(OCCCC(=O)N(C)C3CCCCC3)ccc2N=C1N)c1ccccc1 (stereo not given) | 8 | 150 | 61 | 64 | 
10 | CCOC(=O)C(CCOc1ccc2c(c1)CN1CC(=O)NC1=N2)C(=O)N(C)C1CCCCC1 (stereo not given) | 6.1 |  | 50 |  | Max CF response (Canis familiaris [4]): 50%
11 | CN(C(=O)CCCOc1ccc2c(c1)CN(CC(N)=O)C(=O)N2)C1CCCCC1 | 18500 |  |  |  | 
12 | Br.CC(C)OC(=O)CN1Cc2cc(OCCCC(=O)N(C)C3CCCCC3)ccc2N=C1N | 63 | 3400 | 40 | 31 | 
13 | Br.CN(C(=O)CCCOc1ccc2c(c1)CN(CC(=O)OC1CCCCC1)C(N)=N2)C1CCCCC1 | 52 | 1200 |  | 45 | 
14 | Br.CCOC(=O)CN1Cc2cc(OCCCC(=O)N(C)C3CCCCC3)ccc2N=C1N | 9.3 |  | 75 | 62 | 
15 | CCOC(=O)CN1Cc2cc(OCCCC(=O)N(C)C3CCCCC3)ccc2N=C1NC(C)=O | 3100 | 100000 |  | 58 | Max CF response (Canis familiaris [7]): 58%
16 | CN(C(=O)CCCOc1ccc2c(c1)CN1CC(=O)NC1=N2)C1CCCCC1 [LIXAZINONE] | 6 | 50 |  |  | Max CF response (Canis familiaris [8]): 42%; Max CF response (Canis familiaris [9]): 71%; AUC (Canis familiaris [10]): 268 ng·h/mL; AUC (Canis familiaris [11]): 257 ng·h/mL
17 | Br.CN(C(=O)CCCOc1ccc2c(c1)CN(CC(=O)OCC(C)(C)C)C(N)=N2)C1CCCCC1 | 35 |  |  |  | 
18 | CN(C(=O)CCCOc1ccc2c(c1)CN1CC(=O)N(CN3CCOCC3)C1=N2)C1CCCCC1 | 16 |  |  |  | Max CF response (Canis familiaris [8]): 25%; Max CF response (Canis familiaris [9]): 65%
19 | Br.CN(C(=O)CCCOc1ccc2c(c1)CN(CC(=O)N1CCOCC1)C(N)=N2)C1CCCCC1 | 52 | 700 | 71 | 70 | 
20 | Br.CN(C(=O)CCCOc1ccc2c(c1)CN(CC(=O)N1CCCCC1)C(N)=N2)C1CCCCC1 | 10 |  |  |  | 
